Measurements from article PMC5338039 (Biochemistry, 2017).
pEC50: −log10 of the molar value. “Also recorded” adds a separate entry of the source.

Legend:
GPR55 Y3.32L [1] = biological target: T1, GPR55 Y3.32L (Homo sapiens, UniProt Q9Y2T6, Y101L); test: SRF luciferase assay, Y3.32L mutant; assay type: cell-based
GPR55 K2.60A [2] = biological target: T2, GPR55 K2.60A (Homo sapiens, UniProt Q9Y2T6, K80A); test: SRE luciferase assay, K2.60A mutant; assay type: cell-based
Summary of the method: (§1)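 HA-tagged human GPR55 (WT or sequence-confirmed site-directed mutant, pcDNA3) co-transfected by lipofection with pGL4.33 luc2P/SRE reporter into HEK293 cells; 60,000 cells/well, switched to 1% FBS/DMEM after 5 h, overnight. Agonist test compounds (10 mM DMSO stocks) added for 5 h in serum-free DMEM, 37°C. Cells lysed 10 min at room temperature, luciferin injected, luminescence read immediately (RLU). EC50 from sigmoidal nonlinear regression.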

GPR55 M3.36A [3] = biological target: T3, GPR55 M3.36A (Homo sapiens, UniProt Q9Y2T6, M105A); test: SRF luciferase assay, M3.36A mutant; assay type: cell-based
T3 sequence (Q9Y2T6 whole entry M105A): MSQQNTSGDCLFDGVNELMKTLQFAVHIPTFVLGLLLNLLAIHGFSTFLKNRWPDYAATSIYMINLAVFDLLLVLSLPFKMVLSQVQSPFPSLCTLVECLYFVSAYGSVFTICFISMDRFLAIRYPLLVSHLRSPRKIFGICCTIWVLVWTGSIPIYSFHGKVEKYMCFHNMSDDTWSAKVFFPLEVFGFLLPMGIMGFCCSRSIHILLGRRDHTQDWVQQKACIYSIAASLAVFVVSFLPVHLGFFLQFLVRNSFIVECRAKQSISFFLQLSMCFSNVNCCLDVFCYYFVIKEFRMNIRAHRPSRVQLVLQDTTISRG

GPR55 F6.55L [4] = biological target: T4, GPR55 F6.55L (Homo sapiens, UniProt Q9Y2T6, F246L); test: SRF luciferase assay, F6.55L mutant; assay type: cell-based
T4 sequence (Q9Y2T6 whole entry F246L): as the sequence (Q9Y2T6 whole entry M105A) above, with A105M, F246L counted along it

WT GPR55 [5] = biological target: T5, WT GPR55 (Homo sapiens, UniProt Q9Y2T6); test: SRF luciferase assay, WT GPR55; assay type: cell-based
T5 sequence (Q9Y2T6 whole entry): as the sequence (Q9Y2T6 whole entry M105A) above, with A105M counted along it

GPR55 E3.29A [6] = biological target: T6, GPR55 E3.29A (Homo sapiens, UniProt Q9Y2T6, E98A); test: SRF luciferase assay, E3.29A mutant; assay type: cell-based
T6 sequence (Q9Y2T6 whole entry E98A): as the sequence (Q9Y2T6 whole entry M105A) above, with E98A, A105M counted along it

GPR55 K2.60A [7] = biological target: T2, GPR55 K2.60A; test: SRF luciferase assay, K2.60A mutant; assay type: cell-based
GPR55 E3.29A [8] = biological target: T6, GPR55 E3.29A; test: SRE luciferase assay, E3.29A mutant; assay type: cell-based
Summary of the method: as §1

GPR55 Q7.36N = GPR55 Q7.36N (Homo sapiens, UniProt Q9Y2T6, Q271N); test: SRE luciferase assay, Q7.36N mutant; assay type: cell-based
GPR55 Q7.36N, sequence (Q9Y2T6 whole entry Q271N): as the sequence (Q9Y2T6 whole entry M105A) above, with A105M, Q271N counted along it
Summary of the method: as §1

GPR55 Q7.36A = GPR55 Q7.36A (Homo sapiens, UniProt Q9Y2T6, Q271A); test: SRE luciferase assay, Q7.36A mutant; assay type: cell-based
GPR55 Q7.36A, sequence (Q9Y2T6 whole entry Q271A): as the sequence (Q9Y2T6 whole entry M105A) above, with A105M, Q271A counted along it
Summary of the method: as §1

GPR55 C(10)A [9] = biological target: T7, GPR55 C(10)A (Homo sapiens, UniProt Q9Y2T6, C10A); test: SRF luciferase assay, C; assay type: cell-based
T7 sequence (Q9Y2T6 whole entry C10A): as the sequence (Q9Y2T6 whole entry M105A) above, with C10A, A105M counted along it

GPR55 F6.55L [10] = biological target: T4, GPR55 F6.55L; test: SRE luciferase assay, F6.55L mutant; assay type: cell-based
Summary of the method: as §1

GPR55 F6.48A [11] = biological target: T8, GPR55 F6.48A (Homo sapiens, UniProt Q9Y2T6, F239A); test: SRE luciferase assay, F6.48A mutant; assay type: cell-based
T8 sequence (Q9Y2T6 whole entry F239A): as the sequence (Q9Y2T6 whole entry M105A) above, with A105M, F239A counted along it
Summary of the method: as §1

GPR55 C(260)A [12] = biological target: T9, GPR55 C(260)A (Homo sapiens, UniProt Q9Y2T6, C260A); test: SRF luciferase assay, C; assay type: cell-based
T9 sequence (Q9Y2T6 whole entry C260A): as the sequence (Q9Y2T6 whole entry M105A) above, with A105M, C260A counted along it

GPR55 E3.29L [13] = biological target: T10, GPR55 E3.29L (Homo sapiens, UniProt Q9Y2T6, E98L); test: SRF luciferase assay, E3.29L mutant; assay type: cell-based
T10 sequence (Q9Y2T6 whole entry E98L): as the sequence (Q9Y2T6 whole entry M105A) above, with E98L, A105M counted along it

GPR55 F6.48A [14] = biological target: T8, GPR55 F6.48A; test: SRF luciferase assay, F6.48A mutant; assay type: cell-based
GPR55 M3.36A [15] = biological target: T3, GPR55 M3.36A; test: SRE luciferase assay, M3.36A mutant; assay type: cell-based
Summary of the method: as §1

GPR55 H(170)F = GPR55 H(170)F (Homo sapiens, UniProt Q9Y2T6, H170F); test: SRE luciferase assay, H; assay type: cell-based
GPR55 H(170)F, sequence (Q9Y2T6 whole entry H170F): as the sequence (Q9Y2T6 whole entry M105A) above, with A105M, H170F counted along it
Summary of the method: as §1

GPR55 = details: agonist screen of the NIH library; cited from earlier work
WT GPR55 [16] = biological target: T5, WT GPR55; test: SRE luciferase assay, WT GPR55; assay type: cell-based
GPR55 F6.55A [17] = biological target: T11, GPR55 F6.55A (Homo sapiens, UniProt Q9Y2T6, F246A); test: SRF luciferase assay, F6.55A mutant; assay type: cell-based
T11 sequence (Q9Y2T6 whole entry F246A): as the sequence (Q9Y2T6 whole entry M105A) above, with A105M, F246A counted along it

GPR55 F6.55A [18] = biological target: T11, GPR55 F6.55A; test: SRE luciferase assay, F6.55A mutant; assay type: cell-based
Summary of the method: as §1

GPR55 C(260)A [19] = biological target: T9, GPR55 C(260)A; test: SRE luciferase assay, C; assay type: cell-based
Summary of the method: as §1

GPR55 Q6.58M = GPR55 Q6.58M (Homo sapiens, UniProt Q9Y2T6, Q249M); test: SRE luciferase assay, Q6.58M mutant; assay type: cell-based
GPR55 Q6.58M, sequence (Q9Y2T6 whole entry Q249M): as the sequence (Q9Y2T6 whole entry M105A) above, with A105M, Q249M counted along it
Summary of the method: as §1

GPR55 Y3.32F [20] = biological target: T12, GPR55 Y3.32F (Homo sapiens, UniProt Q9Y2T6, Y101F); test: SRE luciferase assay, Y3.32F mutant; assay type: cell-based
T12 sequence (Q9Y2T6 whole entry Y101F): as the sequence (Q9Y2T6 whole entry M105A) above, with Y101F, A105M counted along it
Summary of the method: as §1

GPR55 Y3.32L [21] = biological target: T1, GPR55 Y3.32L; test: SRE luciferase assay, Y3.32L mutant; assay type: cell-based
Summary of the method: as §1

GPR55 Y3.32F [22] = biological target: T12, GPR55 Y3.32F; test: SRF luciferase assay, Y3.32F mutant; assay type: cell-based
GPR55 C(10)A [23] = biological target: T7, GPR55 C(10)A; test: SRE luciferase assay, C; assay type: cell-based
Summary of the method: as §1

GPR55 E3.29L [24] = biological target: T10, GPR55 E3.29L; test: SRE luciferase assay, E3.29L mutant; assay type: cell-based
Summary of the method: as §1

T2 sequence (Q9Y2T6 whole entry K80A): as the sequence (Q9Y2T6 whole entry M105A) above, with K80A, A105M counted along it
T1 sequence (Q9Y2T6 whole entry Y101L): as the sequence (Q9Y2T6 whole entry M105A) above, with Y101L, A105M counted along it

## Cc1cccc(N2CCN(C(=O)c3cc(S(=O)(=O)N(C)C)ccc3N3CCCC3)CC2)c1C [ML184, 3-[4-(2,3-dimethylphenyl)piperazine-1-carbonyl]-N,N-dimethyl-4-pyrrolidin-1-ylbenzenesulfonamide]
GPR55 Y3.32L [1]
  pEC50: 3.06
GPR55 Y3.32L [1]; Y3.32L
  SRF response compared with WT (in words): right shifted curves
GPR55 Y3.32L [1]; Y3.32L vs WT
  Fold/WT, SRF EC50: 26182 fold
GPR55 K2.60A [2]
  SRE response compared with WT (in words): complete loss of signalling; also recorded: did not show any response
GPR55 K2.60A [2]; transfected HEK293, n ≥ 3
  EC50, SRE response: NO response
GPR55 M3.36A [3]
  pEC50: 5.69
GPR55 M3.36A [3]; M3.36A
  SRF response compared with WT (in words): reduced responses
GPR55 M3.36A [3]; M3.36A vs WT
  Fold/WT, SRF EC50: 62 fold
GPR55 F6.55L [4]
  pEC50: 4.98
GPR55 F6.55L [4]; F6.55L
  SRF response compared with WT (in words): higher EC50 values than WT
GPR55 F6.55L [4]; F6.55L vs WT
  Fold/WT, SRF EC50: 318 fold
WT GPR55 [5]
  pEC50: 7.48
GPR55 E3.29A [6]
  pEC50: < 4.52
GPR55 E3.29A [6]; E3.29A
  SRF response compared with WT (in words): reduced responses
GPR55 K2.60A [7]
  SRF response compared with WT (in words): not able to induce any response; also recorded: complete loss of signalling
GPR55 K2.60A [7]; transfected HEK293, n ≥ 3
  EC50, SRF response: NO response
GPR55 E3.29A [8]
  pEC50: < 4.52
GPR55 E3.29A [8]; E3.29A
  SRE response compared with WT (in words): profound reduction of receptor signalling; also recorded: very little responses
GPR55 Q7.36N
  pEC50: 6.81
GPR55 Q7.36N; Q7.36N
  SRE response compared with WT (in words): retains WT signalling
GPR55 Q7.36N; Q7.36N vs WT
  Fold/WT, SRE EC50: 3 fold
GPR55 Q7.36A
  pEC50: 6.64
GPR55 Q7.36A; Q7.36A
  SRE response compared with WT (in words): retains WT signalling
GPR55 Q7.36A; Q7.36A vs WT
  Fold/WT, SRE EC50: 4 fold
GPR55 C(10)A [9]
  pEC50: 6.26
GPR55 C(10)A [9]; C(10)A
  SRF response compared with WT (in words): less response than WT
GPR55 C(10)A [9]; C(10)A vs WT
  Fold/WT, SRF EC50: 17 fold
GPR55 F6.55L [10]
  pEC50: 5.29
GPR55 F6.55L [10]; F6.55L
  SRE response compared with WT (in words): right shifted curves
GPR55 F6.55L [10]; F6.55L vs WT
  Fold/WT, SRE EC50: 92 fold
GPR55 F6.48A [11]
  pEC50: 6.29
GPR55 F6.48A [11]; F6.48A
  SRE response compared with WT (in words): SRE induction comparable to wild-type; also recorded: increased EC50 values
GPR55 F6.48A [11]; F6.48A vs WT
  Fold/WT, SRE EC50: 9 fold
GPR55 C(260)A [12]
  pEC50: 6.44
GPR55 C(260)A [12]; C(260)A
  SRF response compared with WT (in words): less response than WT
GPR55 C(260)A [12]; C(260)A vs WT
  Fold/WT, SRF EC50: 11 fold
GPR55 E3.29L [13]
  pEC50: < 4.52
GPR55 E3.29L [13]; E3.29L
  SRF response compared with WT (in words): reduced responses
GPR55 F6.48A [14]
  pEC50: 6.47
GPR55 F6.48A [14]; F6.48A
  SRF response compared with WT (in words): reduced responses
GPR55 F6.48A [14]; F6.48A vs WT
  Fold/WT, SRF EC50: 10 fold
GPR55 M3.36A [15]
  pEC50: 6.05
GPR55 M3.36A [15]; M3.36A
  SRE response compared with WT (in words): SRE induction comparable to wild-type; also recorded: increased EC50 values
GPR55 M3.36A [15]; M3.36A vs WT
  Fold/WT, SRE EC50: 16 fold
GPR55 H(170)F
  pEC50: 6.47
GPR55 H(170)F; H(170)F
  SRE response compared with WT (in words): slight difference from that of WT
GPR55 H(170)F; H(170)F vs WT
  Fold/WT, SRE EC50: 6 fold
GPR55
  pEC50: 6.58
WT GPR55 [16]
  pEC50: 7.25
GPR55 F6.55A [17]
  pEC50: 6.26
GPR55 F6.55A [17]; F6.55A
  SRF response compared with WT (in words): higher EC50 values than WT
GPR55 F6.55A [17]; F6.55A vs WT
  Fold/WT, SRF EC50: 17 fold
GPR55 F6.55A [18]
  pEC50: 6.08
GPR55 F6.55A [18]; F6.55A
  SRE response compared with WT (in words): right shifted curves
GPR55 F6.55A [18]; F6.55A vs WT
  Fold/WT, SRE EC50: 15 fold
GPR55 C(260)A [19]
  pEC50: 6.18
GPR55 C(260)A [19]; C(260)A vs WT
  Fold/WT, SRE EC50: 12 fold
GPR55 Q6.58M
  pEC50: 7.14
GPR55 Q6.58M; Q6.58M
  SRE response compared with WT (in words): retained WT signalling; also recorded: almost identical to that of WT
GPR55 Q6.58M; Q6.58M vs WT
  Fold/WT, SRE EC50: 1 fold
GPR55 Y3.32F [20]
  pEC50: 5.78
GPR55 Y3.32F [20]; Y3.32F
  SRE response compared with WT (in words): right shifted SRE response curves
GPR55 Y3.32F [20]; Y3.32F vs WT
  Fold/WT, SRE EC50: 30 fold
GPR55 Y3.32L [21]
  pEC50: 5.02
GPR55 Y3.32L [21]; Y3.32L
  SRE response compared with WT (in words): right shifted SRE response curves
GPR55 Y3.32L [21]; Y3.32L vs WT
  Fold/WT, SRE EC50: 170 fold
GPR55 Y3.32F [22]
  pEC50: 6.07
GPR55 Y3.32F [22]; Y3.32F
  SRF response compared with WT (in words): right shifted curves
GPR55 Y3.32F [22]; Y3.32F vs WT
  Fold/WT, SRF EC50: 26 fold
GPR55 C(10)A [23]
  pEC50: 6.20
GPR55 C(10)A [23]; C(10)A vs WT
  Fold/WT, SRE EC50: 11 fold
GPR55 E3.29L [24]
  pEC50: < 4.52
GPR55 E3.29L [24]; E3.29L
  SRE response compared with WT (in words): profound reduction of receptor signalling; also recorded: very little responses
